{"source": "ChEMBL document CHEMBL5344453", "about": "“Selective Recognition of c-KIT 1 G-Quadruplex by Structural Tuning of Heteroaromatic Scaffolds and Side Chains” (ACS Med Chem Lett, 2024)", "key": {"[1]": {"tested_on": "Quadruplex DNA", "assay": "Stabilization of G-quadruplex VEGF 5-FAM-CGGGGCGGGCCGGGGGCGGGGT-TAMRA-3 (unknown origin) assessed as change in melting temperature at 1 uM incubated for 1 hr in dark condition by FRET-based melting assay", "type": "nucleic-acid assay", "in_short": "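FRET melting of dual-fluorophore-tagged oligonucleotides (200 nM) in 60 mM potassium cacodylate buffer, pH 7.4, with ligand at 1 μM; ΔTm taken against the ligand-free oligonucleotide Tm as control.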"}, "[2]": {"tested_on": "Quadruplex DNA", "assay": "Stabilization of G-quadruplex c-KIT1 5-FAM-GGGAGGGCGCTGGGAGGAGGG-TAMRA-3 (unknown origin) assessed as change in melting temperature at 10 uM incubated for 1 hr in dark condition by FRET-based melting assay", "type": "nucleic-acid assay", "in_short": "(§1)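 FRET melting of dual-fluorophore (FAM/TAMRA) tagged G-quadruplex (200 nM) in 60 mM potassium cacodylate, pH 7.4. The screen used 1 μM ligand; dose series used 1, 3, 5, 7 and 10 μM. ΔTm was taken against the Tm of the same oligonucleotide without ligand.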"}, "[3]": {"tested_on": "Quadruplex DNA", "assay": "Stabilization of G-quadruplex c-MYC 5-FAM-TGGGGAGGGTGGGGAGGGTGGGGAAGG-TAMRA- 3 (unknown origin) assessed as change in melting temperature at 10 uM incubated for 1 hr in dark condition by FRET-based melting assay", "type": "nucleic-acid assay", "in_short": "as §1"}, "[4]": {"tested_on": "Quadruplex DNA", "assay": "Stabilization of G-quadruplex BCL2 5-FAM-AGGGGCGGGCGCGGGAGGAAGGGGGCGGGAGCGGGGCTG-TAMRA-3 (unknown origin) assessed as change in melting temperature at 10 uM incubated for 1 hr in dark condition by FRET-based melting assay", "type": "nucleic-acid assay", "in_short": "as §1"}, "[5]": {"tested_on": "Quadruplex DNA", "assay": "Binding affinity to excessive G-quadruplex c-KIT1 5-FAM-GGGAGGGCGCTGGGAGGAGGG-TAMRA-3 (unknown origin) assessed as fold increase in fluorescence intensity at 1 uM incubated for 1 hr in dark condition by fluorescence spectroscopy assay relative to c-KIT2", "type": "nucleic-acid assay", "in_short": "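Ligand (1.0 μM) titrated to saturation with increasing G-quadruplex in 100 mM Tris-KCl buffer, pH 7.4. The value is the ratio of the c-KIT 1 fold change in fluorescence intensity to the fold change obtained with VEGF or c-KIT 2.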"}, "[6]": {"tested_on": "Quadruplex DNA", "assay": "Binding affinity to excessive G-quadruplex c-KIT2 5-FAM-GGGCGGGCGCGAGGGAGGGG-TAMRA-3 (unknown origin) assessed as fold increase in fluorescence intensity at 1 uM incubated for 1 hr in dark condition by fluorescence spectroscopy assay", "type": "nucleic-acid assay", "in_short": "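Fluorimetric titration in 100 mM Tris-KCl buffer, pH 7.4. Ligand fixed at 1.0 μM and titrated with increasing concentrations of each G-quadruplex until fluorescence saturation. The fold increase in ligand fluorescence intensity was read, and Kd was derived from the titration plot.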"}, "[7]": {"biological_target": "Quadruplex DNA", "assay": "Binding affinity to G-quadruplex c-KIT1 5-FAM-GGGAGGGCGCTGGGAGGAGGG-TAMRA-3 (unknown origin) assessed as dissociation constant by fluorescence spectroscopy assay", "type": "nucleic-acid assay"}, "[8]": {"biological_target": "Quadruplex DNA", "assay": "Binding affinity to G-quadruplex VEGF 5-FAM-CGGGGCGGGCCGGGGGCGGGGT-TAMRA-3 (unknown origin) assessed as dissociation constant by fluorescence spectroscopy assay", "type": "nucleic-acid assay", "in_short": "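Fluorimetric titration of ligand held at 1.0 μM with increasing concentrations of G4 or dsDNA until saturation. Change in ligand fluorescence intensity was fitted for Kd. Run in 100 mM Tris-KCl buffer, pH 7.4.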"}, "[9]": {"tested_on": "Quadruplex DNA", "assay": "Binding affinity to G-quadruplex c-KIT1 5-FAM-GGGAGGGCGCTGGGAGGAGGG-TAMRA-3 (unknown origin) assessed as increase in melting temperature by CD spectra analysis", "type": "nucleic-acid assay"}, "[10]": {"biological_target": "Quadruplex DNA", "assay": "Binding affinity to G-quadruplex c-KIT 2 5-FAM-GGGCGGGCGCGAGGGAGGGG-TAMRA-3 (unknown origin) assessed as dissociation constant by measuring thermogram by isothermal titration calorimetry (ITC) assay", "type": "nucleic-acid assay", "in_short": "(§2)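 ITC of ligand binding to folded G4 in 100 mM Tris-KCl buffer, pH 7.4. Kd and stoichiometry were obtained from the isothermal heat curve and binding isotherm.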"}, "[11]": {"biological_target": "Quadruplex DNA", "assay": "Binding affinity to G-quadruplex h-TELO 5-FAM-TTGGGTTAGGGTTAGGGTTAGGGA-TAMRA-3 (unknown origin) assessed as dissociation constant by measuring thermogram by isothermal titration calorimetry (ITC) assay", "type": "nucleic-acid assay", "in_short": "as §2"}, "[12]": {"tested_on": "K562", "assay": "Cytotoxicity against human c-KIT-positive K562 cells assessed as cell viability measured after 24 hrs by XTT formazan assay", "type": "functional, cell-based", "conditions": "K562, 24 h"}, "[13]": {"tested_on": "K562", "assay": "Attenuation of proto-oncogene expression in human c-KIT-positive K562 cells assessed as reduction in c-MYC oncogene expression at 6 uM measured after 24 hrs by qRT-PCR analysis relative to control", "type": "functional", "in_short": "(§3)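 K562 cells treated 24 h at two doses per ligand (3 and 6 μM, 5.5 and 11 μM; positive control 2 and 4 μM). c-KIT, c-MYC and BCL-2 mRNA measured by qRT-PCR and normalized to housekeeping gene 18s, relative to untreated control.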"}, "[14]": {"tested_on": "K562", "assay": "Attenuation of proto-oncogene expression in human c-KIT-positive K562 cells assessed as reduction in BCL-2 oncogene expression at 6 uM measured after 24 hrs by qRT-PCR analysis relative to control", "type": "functional", "in_short": "as §3"}, "[15]": {"assay": "Reduction of c-KIT oncogene expression in human K562 cells transfected with c-KIT plasmid construct assessed as reduction in luciferase expression at 6 uM measured after 36 hrs by luciferase reporter assay", "type": "functional", "in_short": "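K562 cells were transfected with luciferase plasmids carrying the c-KIT, c-MYC or BCL-2 promoter G4. They were then treated with ligand (3 and 6 μM or 5.5 and 11 μM), and relative luciferase expression was measured.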"}, "[16]": {"assay": "Reduction of c-KIT protein expression in human K562 cells at 3 uM measured after 24 hrs by Western blotting analysis relative to control", "type": "functional", "in_short": "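K562 cells were treated with ligand (3 and 6 μM or 5.5 and 11 μM). c-KIT protein was measured by Western blot with GAPDH as the housekeeping reference, relative to control.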"}, "[17]": {"tested_on": "K562", "assay": "Induction of apoptosis in human K562 cells assessed as apoptosis incubated for 24 hrs by FITC-Annexin V and PI based flow cytometry", "type": "functional, cell-based", "in_short": "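K562 cells were treated with ligand (3 and 6 μM or 5.5 and 11 μM) and dual-stained with annexin V and PI. Early and late apoptotic populations were quantified by flow cytometry dot plot analysis.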"}}, "data": [{"smiles": "CN(C)CCCNC(=O)c1ccc(-n2cc(-c3ccc4[nH]c5ccccc5c4c3)nn2)cc1", "values": [{"measurement": "ΔTm", "setting": "[1]", "value": 3.5, "unit": "°C"}, {"measurement": "ΔTm", "setting": "[2]", "value": 26.5, "unit": "°C"}, {"measurement": "ΔTm", "setting": "[3]", "value": 17.3, "unit": "°C"}, {"measurement": "ΔTm", "setting": "[4]", "value": 12.1, "unit": "°C"}, {"measurement": "fold change (FC)", "setting": "[5]", "value": 3.2}, {"measurement": "fold change (FC)", "setting": "[6]", "value": 1.6}, {"measurement": "Kd", "setting": "[7]", "value": 1.4, "unit": "µM"}, {"measurement": "Kd", "setting": "[8]", "value": 2.9, "unit": "µM"}, {"measurement": "ΔTm", "setting": "[9]", "value": 16, "unit": "°C"}, {"measurement": "Kd", "setting": "[10]", "value": 20.9, "unit": "µM"}, {"measurement": "Kd", "setting": "[11]", "value": 17.4, "unit": "µM"}, {"measurement": "IC50", "setting": "[12]", "value": 6.2, "unit": "µM"}, {"measurement": "inhibition at 6 µM", "setting": "[13]", "value": 19, "unit": "%"}, {"measurement": "inhibition at 6 µM", "setting": "[14]", "value": 39, "unit": "%"}, {"measurement": "inhibition at 6 µM", "setting": "[15]", "value": 69, "unit": "%"}, {"measurement": "inhibition at 3 µM", "setting": "[16]", "value": 23.3, "unit": "%"}, {"measurement": "Activity", "setting": "[17]", "value": "Dose-Dependent Effect"}]}]}
